# Legend:
# [1] = Metabolic stability in Sprague-Dawley rat liver microsomes after 1 hr; format: ADME, Microsome; conditions: read-out: Stability
# How it was run: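 Rat liver microsomes incubated with compound, in vitro metabolism; read-out is percent of parent remaining at 1 h.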
# [2] = Activity at alpha7-5HT3 chimera expressed in SHEP1 cells by FLIPR assay; format: functional, cell-based; conditions: Homo sapiens, SH-EP1
# How it was run: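 Cell-based FLIPR functional assay in SH-EP1 cells expressing the α7-5HT3 chimera. Values are the average of at least five experiments for most compounds.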
# [3] = target: Neuronal acetylcholine receptor subunit alpha-7 (Rattus norvegicus, UniProt Q05941); test: Displacement of [3H]MLA from alpha-7 nAChR in Sprague-Dawley rat brain homogenates; format: tissue-based
# How it was run: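 Rat brain homogenate binding assay with [3H]MLA as radioligand. Values are the average of two or more experiments.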
# [4] = target: Neuronal acetylcholine receptor; alpha4/beta2 (Rattus norvegicus) (UniProt P09483+P12390); test: Inhibition of [3H]cytisine binding to alpha4beta2 nAChR in rat brain homogenate at 1 uM; format: tissue-based
# How it was run: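 Radioligand displacement in rat brain homogenate with [³H]cytisine as the α4β2 ligand; test compound at 1 µM; value reported as % block of binding.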
# hERG [5] = target: T1, hERG (Homo sapiens, UniProt Q12809); test: Inhibition of hERG expressed in HEK293 cells at 2 uM by patch clamp assay; format: toxicity, cell-based; conditions: HEK293 cells that express hERG
# T1 sequence (Q12809 whole entry): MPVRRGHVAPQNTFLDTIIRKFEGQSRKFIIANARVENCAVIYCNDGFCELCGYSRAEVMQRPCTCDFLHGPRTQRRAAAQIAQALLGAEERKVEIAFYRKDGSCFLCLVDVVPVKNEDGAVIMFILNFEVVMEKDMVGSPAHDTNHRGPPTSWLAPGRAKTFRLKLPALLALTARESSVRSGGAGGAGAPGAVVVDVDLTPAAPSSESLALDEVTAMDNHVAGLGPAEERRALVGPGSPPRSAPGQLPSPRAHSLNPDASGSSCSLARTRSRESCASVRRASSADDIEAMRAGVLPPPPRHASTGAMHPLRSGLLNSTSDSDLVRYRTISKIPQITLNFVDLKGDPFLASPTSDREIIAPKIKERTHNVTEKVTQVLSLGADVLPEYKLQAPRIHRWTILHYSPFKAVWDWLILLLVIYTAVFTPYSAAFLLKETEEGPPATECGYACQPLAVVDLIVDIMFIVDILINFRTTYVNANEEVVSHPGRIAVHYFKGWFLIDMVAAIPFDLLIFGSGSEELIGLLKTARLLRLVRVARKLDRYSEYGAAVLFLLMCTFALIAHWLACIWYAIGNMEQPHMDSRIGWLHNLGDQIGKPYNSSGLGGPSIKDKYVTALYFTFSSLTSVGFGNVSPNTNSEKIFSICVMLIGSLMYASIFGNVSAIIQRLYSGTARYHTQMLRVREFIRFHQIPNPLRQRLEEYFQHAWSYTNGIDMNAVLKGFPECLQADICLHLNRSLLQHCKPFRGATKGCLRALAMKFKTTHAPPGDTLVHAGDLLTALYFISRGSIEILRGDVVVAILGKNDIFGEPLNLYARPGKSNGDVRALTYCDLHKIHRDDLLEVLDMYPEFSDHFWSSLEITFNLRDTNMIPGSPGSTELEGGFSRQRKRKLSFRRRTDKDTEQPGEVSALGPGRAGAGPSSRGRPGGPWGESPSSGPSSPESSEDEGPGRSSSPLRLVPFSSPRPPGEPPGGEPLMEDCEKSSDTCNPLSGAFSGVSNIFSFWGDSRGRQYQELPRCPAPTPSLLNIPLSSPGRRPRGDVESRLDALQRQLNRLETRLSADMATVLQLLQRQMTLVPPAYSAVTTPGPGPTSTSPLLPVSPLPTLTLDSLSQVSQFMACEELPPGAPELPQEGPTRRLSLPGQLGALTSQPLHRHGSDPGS
# How it was run: (§1)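 hERG current (IKr) in HEK cells recorded by patch clamp; compound applied at 2 and 20 µM; % block of current reported at each concentration.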
# Cytochrome P450 2D6 = Cytochrome P450 2D6 (Homo sapiens, UniProt P10635); test: Inhibition of CYP2D6; format: ADME
# Chain of Cytochrome P450 2D6 (P10635 whole entry): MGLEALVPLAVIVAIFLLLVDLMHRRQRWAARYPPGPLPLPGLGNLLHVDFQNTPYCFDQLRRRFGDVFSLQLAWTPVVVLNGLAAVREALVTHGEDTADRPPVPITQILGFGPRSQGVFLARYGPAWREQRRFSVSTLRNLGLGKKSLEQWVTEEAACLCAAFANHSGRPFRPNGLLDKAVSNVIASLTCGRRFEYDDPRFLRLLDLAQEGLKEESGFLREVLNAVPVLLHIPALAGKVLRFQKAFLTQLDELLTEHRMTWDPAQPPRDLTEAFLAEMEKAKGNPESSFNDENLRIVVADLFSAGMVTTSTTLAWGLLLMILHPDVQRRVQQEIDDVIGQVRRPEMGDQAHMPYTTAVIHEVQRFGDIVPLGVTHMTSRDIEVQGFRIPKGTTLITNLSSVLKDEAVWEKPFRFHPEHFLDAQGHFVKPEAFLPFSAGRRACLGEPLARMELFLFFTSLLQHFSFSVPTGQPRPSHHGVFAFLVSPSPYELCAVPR
# hERG [6] = target: T1, hERG; test: Inhibition of hERG expressed in HEK293 cells at 20 uM by patch clamp assay; format: toxicity, cell-based; conditions: HEK293 cells that express hERG; how it was run: as §1
# [7] = Oral bioavailability in rat constant infusion model; format: ADME, organism-based; conditions: in vivo
# How it was run: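 Rat clearance and oral bioavailability derived from a constant infusion model.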
# [8] = target: Acetylcholine receptor; alpha1/beta1/delta/gamma (Homo sapiens, UniProt P02708+P07510+P11230+Q07001); test: Inhibition of alpha-1-beta-1-gamma-delta nAChR expressed in TE671cells by FLIPR assay; format: functional, cell-based, TE-671
# Chain of Acetylcholine receptor; alpha1/beta1/delta/gamma (P02708 whole entry): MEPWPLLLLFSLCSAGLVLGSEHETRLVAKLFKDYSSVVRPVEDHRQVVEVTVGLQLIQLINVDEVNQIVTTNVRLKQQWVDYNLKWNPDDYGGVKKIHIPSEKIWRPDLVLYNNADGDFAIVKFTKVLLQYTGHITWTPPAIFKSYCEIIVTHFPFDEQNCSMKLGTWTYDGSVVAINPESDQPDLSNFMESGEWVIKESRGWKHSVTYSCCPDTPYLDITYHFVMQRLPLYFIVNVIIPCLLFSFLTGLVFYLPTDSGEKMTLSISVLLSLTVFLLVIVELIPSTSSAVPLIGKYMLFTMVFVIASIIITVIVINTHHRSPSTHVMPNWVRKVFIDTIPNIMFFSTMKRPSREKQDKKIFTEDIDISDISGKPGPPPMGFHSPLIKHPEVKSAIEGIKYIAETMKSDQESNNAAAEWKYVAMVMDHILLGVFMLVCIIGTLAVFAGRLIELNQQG
# Chain of Acetylcholine receptor; alpha1/beta1/delta/gamma (P07510 whole entry): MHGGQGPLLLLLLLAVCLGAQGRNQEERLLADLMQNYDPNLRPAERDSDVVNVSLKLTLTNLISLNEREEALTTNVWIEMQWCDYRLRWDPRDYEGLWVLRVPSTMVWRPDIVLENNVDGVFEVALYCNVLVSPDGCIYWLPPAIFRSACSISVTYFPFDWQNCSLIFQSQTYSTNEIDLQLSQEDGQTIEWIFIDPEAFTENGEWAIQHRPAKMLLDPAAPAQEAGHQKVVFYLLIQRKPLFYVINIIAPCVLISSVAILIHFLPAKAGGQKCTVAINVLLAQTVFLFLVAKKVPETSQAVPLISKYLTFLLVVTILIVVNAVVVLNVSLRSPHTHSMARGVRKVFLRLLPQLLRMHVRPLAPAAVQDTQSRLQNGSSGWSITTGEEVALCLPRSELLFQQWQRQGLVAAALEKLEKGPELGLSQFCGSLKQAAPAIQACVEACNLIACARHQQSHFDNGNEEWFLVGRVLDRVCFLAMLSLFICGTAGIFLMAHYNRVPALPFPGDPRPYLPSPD
# Chain of Acetylcholine receptor; alpha1/beta1/delta/gamma (P11230 whole entry): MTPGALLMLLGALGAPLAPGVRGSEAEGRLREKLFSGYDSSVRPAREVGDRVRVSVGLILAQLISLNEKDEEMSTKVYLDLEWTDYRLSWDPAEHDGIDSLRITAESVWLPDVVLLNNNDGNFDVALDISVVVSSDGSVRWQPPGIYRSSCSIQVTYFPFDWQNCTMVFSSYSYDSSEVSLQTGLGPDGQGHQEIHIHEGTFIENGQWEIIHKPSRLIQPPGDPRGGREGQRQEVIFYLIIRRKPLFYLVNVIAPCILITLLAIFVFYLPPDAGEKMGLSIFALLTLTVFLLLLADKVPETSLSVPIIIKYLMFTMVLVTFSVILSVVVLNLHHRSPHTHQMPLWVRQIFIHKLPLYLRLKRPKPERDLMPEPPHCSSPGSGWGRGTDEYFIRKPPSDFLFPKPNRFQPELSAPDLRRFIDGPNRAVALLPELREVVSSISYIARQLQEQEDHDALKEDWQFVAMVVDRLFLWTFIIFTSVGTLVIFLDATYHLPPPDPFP
# Chain of Acetylcholine receptor; alpha1/beta1/delta/gamma (Q07001 whole entry): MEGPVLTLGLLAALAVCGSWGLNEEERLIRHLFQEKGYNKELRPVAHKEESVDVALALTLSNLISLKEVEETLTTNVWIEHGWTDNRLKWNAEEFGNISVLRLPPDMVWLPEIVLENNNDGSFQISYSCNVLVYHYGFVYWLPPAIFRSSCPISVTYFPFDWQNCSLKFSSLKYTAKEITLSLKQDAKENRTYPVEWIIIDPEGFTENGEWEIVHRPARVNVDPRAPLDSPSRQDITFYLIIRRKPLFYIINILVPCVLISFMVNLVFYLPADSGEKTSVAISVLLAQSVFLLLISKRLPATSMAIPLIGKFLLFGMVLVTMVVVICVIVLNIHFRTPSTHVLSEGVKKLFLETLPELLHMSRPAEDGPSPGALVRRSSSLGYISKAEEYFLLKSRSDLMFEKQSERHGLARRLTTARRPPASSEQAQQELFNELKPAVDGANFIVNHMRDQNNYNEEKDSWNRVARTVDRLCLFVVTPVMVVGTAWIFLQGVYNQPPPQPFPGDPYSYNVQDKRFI
# How it was run: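 Functional FLIPR read-out in TE671 cells expressing native muscle-type α1β1γδ nAChR, cell-based; tested for agonist and antagonist activity; IC50 in µM.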
# [9] = target: Serotonin 3 (5-HT3) receptor; test: Binding affinity to 5HT3 receptor; format: protein-complex assay, Homo sapiens
# [10] = target: Serotonin 3 (5-HT3) receptor; test: Activity at 5HT3 receptor expressed in SHEP1 cells by FLIPR assay; format: functional, cell-based, Homo sapiens
# How it was run: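 Cell-based FLIPR functional assay in SH-EP1 cells expressing 5-HT3.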
# [11] = Clearance in rat constant infusion model; format: ADME, organism-based; conditions: in vivo, iv
# How it was run: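 Clearance determined in a rat constant infusion model.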
# [12] = Half life in human liver microsome; format: ADME; conditions: liver microsomes
# [13] = Half life in Sprague-Dawley rat liver microsome; format: ADME; conditions: liver microsomes
# [14] = target: Neuronal acetylcholine receptor; alpha3/beta4 (Homo sapiens, UniProt P30926+P32297); test: Inhibition of alpha-3-beta-4 nAChR expressed in SHSY5Y cells by FLIPR assay; format: functional, cell-based, SH-SY5Y
# Chain of Neuronal acetylcholine receptor; alpha3/beta4 (P30926 whole entry): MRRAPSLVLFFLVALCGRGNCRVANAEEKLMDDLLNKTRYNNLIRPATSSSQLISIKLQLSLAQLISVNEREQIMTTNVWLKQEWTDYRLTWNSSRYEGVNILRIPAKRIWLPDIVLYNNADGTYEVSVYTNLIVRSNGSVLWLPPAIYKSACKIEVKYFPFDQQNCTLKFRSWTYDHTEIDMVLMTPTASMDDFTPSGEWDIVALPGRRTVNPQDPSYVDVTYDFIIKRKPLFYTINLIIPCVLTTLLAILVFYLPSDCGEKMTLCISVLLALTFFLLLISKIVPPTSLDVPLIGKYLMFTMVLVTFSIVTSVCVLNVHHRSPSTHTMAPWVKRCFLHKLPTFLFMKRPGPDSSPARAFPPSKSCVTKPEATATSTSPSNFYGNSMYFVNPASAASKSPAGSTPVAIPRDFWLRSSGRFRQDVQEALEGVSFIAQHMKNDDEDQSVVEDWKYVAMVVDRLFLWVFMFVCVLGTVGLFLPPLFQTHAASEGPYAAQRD
# Chain of Neuronal acetylcholine receptor; alpha3/beta4 (P32297 whole entry): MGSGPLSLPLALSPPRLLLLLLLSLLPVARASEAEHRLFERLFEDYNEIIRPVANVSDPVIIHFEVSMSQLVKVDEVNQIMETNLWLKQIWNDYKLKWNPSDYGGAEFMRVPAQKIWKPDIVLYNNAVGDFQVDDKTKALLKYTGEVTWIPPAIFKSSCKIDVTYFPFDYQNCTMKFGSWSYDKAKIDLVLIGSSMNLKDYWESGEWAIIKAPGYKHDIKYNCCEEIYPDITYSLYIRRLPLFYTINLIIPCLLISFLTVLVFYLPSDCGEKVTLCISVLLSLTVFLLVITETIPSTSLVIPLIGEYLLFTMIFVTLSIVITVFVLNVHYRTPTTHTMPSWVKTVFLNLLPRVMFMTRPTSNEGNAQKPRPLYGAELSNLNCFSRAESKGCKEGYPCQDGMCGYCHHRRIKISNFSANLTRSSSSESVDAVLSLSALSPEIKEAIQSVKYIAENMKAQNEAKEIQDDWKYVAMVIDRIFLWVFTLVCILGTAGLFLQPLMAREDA
# How it was run: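 FLIPR cell-based functional assay in SH-SY5Y cells, which carry α3β4-containing ganglion-type nAChRs; tested for agonist and antagonist activity; IC50 in µM.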
smiles,measurement,setting,value
O=C(N[C@H]1CN2CCC1CC2)c1cc2sccc2cn1,remaining at 1 h,[1],7%
same,EC50,[2],81 nM
O=C(N[C@H]1CN2CCC1CC2)c1ccc2c(c1)CCO2,Ki,[3],15 nM
same,EC50,[2],77 nM
O=C(N[C@H]1CN2CCC1CC2)c1ccc2[nH]ccc2c1,EC50,[2],550 nM
O=C(N[C@H]1CN2CCC1CC2)c1ccc2occc2c1,inhibition,[4],5%
same,inhibition at 2 µM,hERG [5],2%
same,IC50,Cytochrome P450 2D6,3600 nM
same,inhibition at 20 µM,hERG [6],33%
same,bioavailability,[7],88%
same,IC50,[8],> 100000 nM
same,Ki,[9],663 nM
same,Ki,[10],580 nM
same,Ki,[3],1.6 nM
same,remaining at 1 h,[1],77%
same,clearance,[11],39 mL/min/kg
same,half-life,[12],> 2 h
same,half-life,[13],> 2 h
same,IC50,[14],> 100000 nM
same,EC50,[2],47 nM
O=C(N[C@H]1CN2CCC1CC2)c1cc2ccsc2cn1,Ki,[3],6.3 nM
same,remaining at 1 h,[1],7%
same,EC50,[2],100 nM
O=C(N[C@H]1CN2CCC1CC2)c1cc2occc2cn1,Ki,[3],50 nM
same,remaining at 1 h,[1],40%
same,EC50,[2],374 nM
O=C(N[C@H]1CN2CCC1CC2)c1ccc2ccoc2c1,inhibition at 2 µM,hERG [5],2%
same,IC50,Cytochrome P450 2D6,> 10000 nM
same,inhibition at 20 µM,hERG [6],29%
same,bioavailability,[7],76%
same,IC50,[8],> 100000 nM
same,Ki,[9],310 nM
same,Ki,[10],962 nM
same,Ki,[3],12.5 nM
same,remaining at 1 h,[1],69%
same,clearance,[11],58 mL/min/kg
same,half-life,[12],> 2 h
same,IC50,[14],81000 nM
same,EC50,[2],86 nM
O=C(N[C@H]1CN2CCC1CC2)c1ccc2cc[nH]c2c1,remaining at 1 h,[1],14%
same,EC50,[2],100 nM
O=C(N[C@H]1CN2CCC1CC2)c1ccc2ccsc2c1,inhibition at 2 µM,hERG [5],13%
same,inhibition at 20 µM,hERG [6],65%
same,IC50,[8],> 100000 nM
same,Ki,[9],174 nM
same,Ki,[10],188 nM
same,Ki,[3],2.1 nM
same,remaining at 1 h,[1],29%
same,IC50,[14],38000 nM
same,EC50,[2],48 nM
O=C(N[C@H]1CN2CCC1CC2)c1ccc2ccoc2n1,EC50,[2],> 10000 nM
O=C(N[C@H]1CN2CCC1CC2)c1ccc(Cl)cc1 [PNU-282987],inhibition,[4],14%
same,inhibition at 2 µM,hERG [5],11%
same,IC50,Cytochrome P450 2D6,> 3000 nM
same,inhibition at 20 µM,hERG [6],57%
same,bioavailability,[7],74%
same,IC50,[8],> 60000 nM
same,Ki,[9],1660 nM
same,Ki,[10],4540 nM
same,Ki,[3],24 nM
same,remaining at 1 h,[1],96%
same,clearance,[11],30 mL/min/kg
same,half-life,[12],> 2 h
same,half-life,[13],> 2 h
same,IC50,[14],> 60000 nM
same,EC50,[2],128 nM
O=C(N[C@H]1CN2CCC1CC2)c1cnc2occc2c1,EC50,[2],> 10000 nM
O=C(N[C@H]1CN2CCC1CC2)c1ccc2sccc2c1,Ki,[3],6.9 nM
same,remaining at 1 h,[1],6%
same,EC50,[2],55 nM
O=C(N[C@H]1CN2CCC1CC2)c1cc2cc[nH]c2cn1,remaining at 1 h,[1],29%
same,EC50,[2],1170 nM
O=C(N[C@H]1CN2CCC1CC2)c1ccc2c(c1)CCN2,Ki,[3],83 nM
same,EC50,[2],600 nM
